Among the data in PubChem BioAssay AID1381 (University of Pittsburgh Molecular Library Screening Center, 2008) are z-score values, retold here.

The test can be described thus: inhibitors of GR-EGFP nuclear translocation, primary screen, dynein cargo transport inhibitor project, imaging, high-content, 3617.4 mouse cells (AID 1381). As to conditions: stimulated with dexamethasone, 1 µM. In a few lines:
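Also added – dexamethasone, 1.0 µM final · Buffer or medium – tet-free, stripped-serum medium · Schedule – induction 48 h, compound 1 h, agonist 30 min · Detection – formaldehyde fixation, Hoechst nuclear stain, 10x automated fluorescence imaging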

Where [1] appears, read: measured here: cell count per field, at 20 µM.
Setting [2] is: measured here: cytoplasmic GR-EGFP intensity, at 20 µM, stronger effect = higher value.
Setting [3] is: measured here: nuclear GR-EGFP intensity, at 20 µM, stronger effect = lower value.
[4] abbreviates: measured here: cell count per field, at 50 µM.
Where [5] appears, read: measured here: cytoplasmic GR-EGFP intensity, at 50 µM, stronger effect = higher value.
The mark [6] stands for this setting: measured here: nuclear GR-EGFP intensity, at 50 µM, stronger effect = lower value.

The campaign covered roughly 220,000 compounds. About 1,000 (0.45%) were called active.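 How the source made its calls: active means plate z-score of nuclear minus cytoplasmic receptor signal below a set negative limit, without overly bright fluorescence or cell loss (cut at about -3.5 in these data, passing the limit was not always enough); inactive means the rest, inconclusive results apart.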 Many of the other results were omitted from the sample, so actives are more common in it than they were.

Turning to `Cc1ccc2nc(C)c3c(c2c1)N(c1ccccc1)CC3`, the z-score (at 20 µM, stronger effect = lower value) was -0.838 (inactive); the z-score under setting [1] is 0.0751; the z-score under setting [2] is -0.205; the z-score under setting [3] was found to be -0.482.

Regarding `O=C(CCl)Nc1ccc(Sc2ccc(NC(=O)CCl)cc2)cc1`, the z-score (at 20 µM, stronger effect = lower value) is -2.59 (inactive); the z-score under setting [1] was 0.102; the z-score under setting [2] was 0.25; the z-score under setting [3] stood at -1.01.

Take `CCOC(=O)C1(S(=O)(=O)c2ccccc2)CCN(Cc2ccccc2)CC1`: the z-score reads like this: (at 20 µM, stronger effect = lower value) -0.25 (inactive); under setting [1], 0.352; under setting [2], -0.189; under setting [3], 0.556.

As for `Cc1cc(C(=O)NCCc2ccc(Cl)cc2)n(-c2ccccc2)n1`, the z-score (at 20 µM, stronger effect = lower value) is -5.24 (active); the z-score under setting [1] worked out at -1.31; the z-score under setting [2] is 0.343; the z-score under setting [3] was -3.12.

With `Cc1cc(NC(=O)CSc2nc3cc(Cl)ccc3c(=O)n2Cc2ccco2)no1`, the z-score reads like this: (at 20 µM, stronger effect = lower value) 2.31 (inactive); under setting [1], -1.55; under setting [2], -0.306; under setting [3], 1.39.

With `C[C@H](NC(=O)OC(C)(C)C)c1nnc(SCC(N)=O)o1`, the z-score runs as follows: (at 20 µM, stronger effect = lower value) 0.077 (inactive); under setting [1], -0.312; under setting [2], -0.175; under setting [3], 0.307.

Turning to `CC(=O)Nc1cccc([N+](=O)[O-])c1`, the z-score reads like this: (at 20 µM, stronger effect = lower value) 0.101 (inactive); under setting [1], 0.386; under setting [2], -0.384; under setting [3], 0.092.

For `CC(C)(C)c1cc(NC(=O)NN2CCOCC2)nn1-c1c(Cl)cc(Cl)cc1Cl`, the z-score (at 20 µM, stronger effect = lower value) is 0.305 (inactive); the z-score under setting [1] is 0.973; the z-score under setting [2] is -0.287; the z-score under setting [3] was -0.0782.

As for `CCOC(=O)c1cc2c(ccn2C)n1CC(=O)N1CCC(C)CC1`, the z-score was -0.704 (inactive) (at 50 µM, stronger effect = lower value); 0.841 under setting [4]; -0.262 under setting [5]; -1.05 under setting [6].

In the case of `Cc1cc(C)nc(S/C=C/C(=O)c2ccccc2)n1`, the z-score is -5.15 (active) (at 20 µM, stronger effect = lower value); 1.04 under setting [1]; 1.08 under setting [2]; -2.68 under setting [3].

As for `COc1ccc(Cl)cc1CSc1ncn[nH]1`, the z-score is 1 (inactive) (at 20 µM, stronger effect = lower value); -0.49 under setting [1]; -0.24 under setting [2]; 0.812 under setting [3].

With `COc1ccc(/C=N/N=C2/C(=O)Nc3ccccc32)cc1O`, the z-score (at 20 µM, stronger effect = lower value) is 0.0879 (inactive); the z-score under setting [1] was -1.02; the z-score under setting [2] is 0.671; the z-score under setting [3] is 0.854.

In the case of `O=C(NCCc1ccccc1)Oc1ccc(Cl)cc1`, the z-score reads like this: (at 20 µM, stronger effect = lower value) -0.396 (inactive); under setting [1], 0.0482; under setting [2], -0.223; under setting [3], -0.459.

As to `C[C@@H](NC(=O)OC(C)(C)C)c1nnc(S(=O)(=O)Cc2ccccc2)o1`, the z-score reads like this: (at 20 µM, stronger effect = lower value) -5.36 (active); under setting [1], 0.73; under setting [2], 1.44; under setting [3], -2.38.

Take `COc1ccc(CCc2nnc(CCC(=O)NCc3cnn(-c4ccccc4C)c3)o2)cc1`: the z-score is, setting by setting: (at 20 µM, stronger effect = lower value) 1.76 (inactive); under setting [1], -1.6; under setting [2], -0.0906; under setting [3], 1.43.

For `O=C(CSc1ccccc1F)NC1CCS(=O)(=O)C1` (configuration not stated), the z-score is -0.432 (inactive) (at 20 µM, stronger effect = lower value); 0.683 under setting [1]; -0.305 under setting [2]; 0.2 under setting [3].

Regarding `CSC1=N/C(=C\c2ccc3c(c2)OCO3)C(=O)S1`, the z-score is -0.0628 (inactive) (at 50 µM, stronger effect = lower value); -0.123 under setting [4]; -0.227 under setting [5]; -0.89 under setting [6].

For `CCCC1NC(=S)NC(C)=C1C(C)=O` (configuration not stated), the z-score is, setting by setting: (at 20 µM, stronger effect = lower value) 0.661 (inactive); under setting [1], 0.486; under setting [2], -0.194; under setting [3], 0.234.

For the compound `Cc1ccccc1NC(=S)Nc1cccc([N+](=O)[O-])c1`, the z-score was -0.523 (inactive) (at 20 µM, stronger effect = lower value); -0.0166 under setting [1]; -0.193 under setting [2]; -0.37 under setting [3].

In the case of `O=c1[nH]c2ccccc2n2c(-c3ccccc3)nnc12`, the z-score is, setting by setting: (at 50 µM, stronger effect = lower value) -4.53 (active); under setting [4], 0.378; under setting [5], 0.89; under setting [6], -2.64.

Turning to `C=CCOC(=O)C1=C[C@@H](c2ccccc2)C[C@@H](OCc2ccc(CO)cc2)O1`, the z-score runs as follows: (at 20 µM, stronger effect = lower value) -0.243 (inactive); under setting [1], -0.581; under setting [2], -0.228; under setting [3], 0.233.

Take `CCN(CC)C(=O)CN(c1cccc([N+](=O)[O-])c1)S(=O)(=O)c1ccccc1`: the z-score reads like this: (at 20 µM, stronger effect = lower value) -0.611 (inactive); under setting [1], 0.944; under setting [2], -0.266; under setting [3], -0.263.

As for `N#Cc1cccc(NC(=O)COC(=O)c2ccccc2C(=O)c2ccc(Cl)c([N+](=O)[O-])c2)c1`, the z-score was -0.407 (inactive) (at 20 µM, stronger effect = lower value); 0.615 under setting [1]; -0.326 under setting [2]; -0.496 under setting [3].

With `Cc1ccc(Cn2c(NC(=O)c3ccco3)nc3ccccc32)cc1`, the z-score is 0.337 (inactive) (at 20 µM, stronger effect = lower value); -0.00289 under setting [1]; -0.18 under setting [2]; 0.336 under setting [3].

As for `Cc1nnc(SCCCCSc2nnc(C)c(=O)[nH]2)[nH]c1=O`, the z-score by setting is: (at 20 µM, stronger effect = lower value) -0.311 (inactive); under setting [1], -0.339; under setting [2], -0.259; under setting [3], -0.0707.

For the compound `COc1cc(/C=N\NC(=O)CNC(=O)c2cccc([N+](=O)[O-])c2)ccc1O`, the z-score runs as follows: (at 20 µM, stronger effect = lower value) 2.51 (inactive); under setting [1], -1.15; under setting [2], 0.0365; under setting [3], 1.56.

As to `COC(=O)c1ccc(CSc2nnc(N)s2)o1`, the z-score reads like this: (at 20 µM, stronger effect = lower value) -0.747 (inactive); under setting [1], 0.802; under setting [2], -0.292; under setting [3], -0.243.

For the compound `COc1ccc(CN(Cc2ccc(OC)cc2)C(=O)c2cccs2)cc1`, the z-score reads like this: (at 20 µM, stronger effect = lower value) -0.594 (inactive); under setting [1], 0.82; under setting [2], -0.256; under setting [3], -0.492.

With `CC(=O)NCC(=O)N1CCCC(C(=O)c2ccc3c4c(cccc24)CC3)C1` (configuration not stated), the z-score (at 20 µM, stronger effect = lower value) is 0.368 (inactive); the z-score under setting [1] was -0.117; the z-score under setting [2] was -0.201; the z-score under setting [3] worked out at 0.261.

For the compound `CC1(C)COC(c2cccn2Cc2ccccc2Cl)=N1`, the z-score is -0.905 (inactive) (at 20 µM, stronger effect = lower value); 0.489 under setting [1]; -0.115 under setting [2]; 0.38 under setting [3].

Take `O=C(/C=C/Sc1ncn[nH]1)c1ccc(Cl)cc1`: the z-score runs as follows: (at 20 µM, stronger effect = lower value) -3.98 (active); under setting [1], 0.0934; under setting [2], 1.02; under setting [3], -1.6.

As to `CS(=O)(=O)c1ccc(Cl)c(NC(=O)Nc2ccccc2)c1`, the z-score is, setting by setting: (at 20 µM, stronger effect = lower value) 1.27 (inactive); under setting [1], -0.472; under setting [2], -0.245; under setting [3], 0.728.

With `C/C(=N\NC(=O)CSc1nc2ccccc2c(=O)n1-c1ccccc1C)c1cccs1`, the z-score was 0.968 (inactive) (at 20 µM, stronger effect = lower value); -0.667 under setting [1]; -0.231 under setting [2]; 0.554 under setting [3].

In the case of `Cc1ccc2nc(-c3ccncc3)cc(C(=O)Nc3ccc(OC(F)F)cc3)c2c1`, the z-score by setting is: (at 20 µM, stronger effect = lower value) -0.0501 (inactive); under setting [1], 0.497; under setting [2], -0.311; under setting [3], -0.123.

Regarding `Clc1ccc(CN2CCN(/N=C/c3cccnc3)CC2)cc1`, the z-score reads like this: (at 20 µM, stronger effect = lower value) -0.266 (inactive); under setting [1], 0.201; under setting [2], -0.295; under setting [3], -0.167.

Consider `O=C(NCc1cccnc1)c1cccc(-c2cc3ccccc3oc2=O)c1`, for which the z-score is -0.31 (inactive) (at 20 µM, stronger effect = lower value); 0.631 under setting [1]; -0.22 under setting [2]; -0.235 under setting [3].

In the case of `CCNC(=S)Nc1ccc(OC(F)(F)F)cc1`, the z-score reads like this: (at 20 µM, stronger effect = lower value) -0.827 (inactive); under setting [1], 0.129; under setting [2], -0.313; under setting [3], 0.232.

`O=C(NCc1ccccc1)c1ccc(CNc2c(N3CCCC3)c(=O)c2=O)cc1`: the z-score is, setting by setting: (at 20 µM, stronger effect = lower value) 1.94 (inactive); under setting [1], -1.79; under setting [2], -0.175; under setting [3], 1.39.

Regarding `COc1cc(CO)c(C2(CO)CCCC2)cc1OC`, the z-score is 0.000321 (inactive) (at 20 µM, stronger effect = lower value); -0.54 under setting [1]; -0.145 under setting [2]; 0.499 under setting [3].

`COc1ccc(C(CCN(Cc2ccc(OC)c(OC)c2)C(=O)CCl)c2ccccc2)cc1` (configuration not stated): the z-score is -5.18 (active) (at 20 µM, stronger effect = lower value); -0.271 under setting [1]; 0.893 under setting [2]; -2.94 under setting [3].

For `COc1ccc(-c2cc(C(F)(F)F)nc(S(C)(=O)=O)n2)cc1OC`, the z-score runs as follows: (at 20 µM, stronger effect = lower value) -5.48 (active); under setting [1], 0.235; under setting [2], 1.61; under setting [3], -2.61.

Take `O=C(CCl)Nc1cccc(CP(=O)(c2ccccc2)c2ccccc2)c1`: the z-score (at 20 µM, stronger effect = lower value) is -3.86 (active); the z-score under setting [1] was 0.102; the z-score under setting [2] amounted to 0.338; the z-score under setting [3] is -1.58.

Regarding `Cc1ccc(CN2CCC(N3CCC(C(=O)NCC4CCCO4)CC3)CC2)o1` (configuration not stated), the z-score runs as follows: (at 20 µM, stronger effect = lower value) 0.0309 (inactive); under setting [1], -0.115; under setting [2], -0.27; under setting [3], 0.507.
